TDP2 inh: blocks human TDP2 phosphodiesterase activity. O95551. recombinant TDP2, T5PNP hydrolysis, p-nitrophenol absorbance 415 nm. inhibition, % at 12.8 µM. hit rate 0.34% among 370,000. AID 720702;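 active means inhibition above the mean of all tested compounds plus 3 SD, set per campaign, cut at about 25% in these data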;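 further: 0% = DMSO with enzyme and 100% = buffer with substrate but no TDP2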
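System – recombinant human TDP2 · Amount – 120 nM TDP2 per well · Buffer or medium – Mg2+-containing Tris-HCl buffer, pH 7.5 · Reagent – T5PNP substrate, 5 mM · Dosing – 12.8 µM single point, 1% DMSO · Incubation – 2 h at 37 °C · Measured by – epi absorbance · Read-out basis – percent inhibition · Benchmarks – high control without enzyme, low control DMSO plus TDP2 · Repeats – singlicate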
PAD4 FP inh: inhibitors of human PAD4. Q9UM07. recombinant PAD4, RCA probe fluorescence polarization. inhibition, % at 6.36 µM. hit rate 0.41% among 330,000;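 active means percent inhibition above a cutoff equal to the mean of all tested compounds plus 3 SD, cut at about 15% in these data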;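 further: 0% = PAD4 with RCA probe and DMSO and 100% = probe without PAD4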
Target sequence (Q9UM07 whole entry, looked up): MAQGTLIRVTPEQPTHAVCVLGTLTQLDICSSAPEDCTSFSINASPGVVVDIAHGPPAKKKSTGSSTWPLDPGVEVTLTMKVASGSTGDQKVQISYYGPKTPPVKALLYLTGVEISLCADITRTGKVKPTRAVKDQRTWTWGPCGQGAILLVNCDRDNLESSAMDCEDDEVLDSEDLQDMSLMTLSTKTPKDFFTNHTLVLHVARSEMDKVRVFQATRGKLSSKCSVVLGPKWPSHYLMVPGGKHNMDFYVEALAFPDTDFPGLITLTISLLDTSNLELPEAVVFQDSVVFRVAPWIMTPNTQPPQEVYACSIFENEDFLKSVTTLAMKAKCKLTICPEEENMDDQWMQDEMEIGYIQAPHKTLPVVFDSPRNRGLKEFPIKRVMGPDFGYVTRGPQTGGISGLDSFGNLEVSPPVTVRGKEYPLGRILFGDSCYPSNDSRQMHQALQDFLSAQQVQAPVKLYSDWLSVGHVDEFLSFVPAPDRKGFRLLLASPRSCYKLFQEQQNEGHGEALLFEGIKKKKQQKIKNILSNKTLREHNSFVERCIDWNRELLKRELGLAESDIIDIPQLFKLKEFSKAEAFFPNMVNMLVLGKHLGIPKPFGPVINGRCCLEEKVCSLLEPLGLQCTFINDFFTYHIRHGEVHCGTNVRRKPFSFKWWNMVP
GSTO1 counter: blocks human GSTO1 in RBBP9 counter-screen. P78417. recombinant GSTO1, activity-based probe fluorescence polarization. inhibition, % at 5.96 µM. hit rate 1.1% among 300,000. AID 1974;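 active means inhibition above the campaign mean inhibition plus 3 SD, cut at about 35% in these data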;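 further: 0% = GSTO1-1 with DMSO and 100% = wells lacking GSTO1-1 enzyme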
PRMT1 FP inh: PRMT1 (human) inhibition, primary screen. Q99873. recombinant PRMT1, activity-based probe fluorescence polarization. inhibition, % at 2.79 µM. hit rate 1.3% among 370,000. AID 652257;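 active means inhibition above about 21% made by adding two undisclosed values, limit read from the data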
Apaf-1 inh: inhibitors of human Apaf-1 apoptosome. O14727. reconstituted apoptosome caspase-3 activity, DEVD-Rh110 fluorescence. inhibition, % at 20 µM. hit rate 0.71% among 330,000; active means inhibition of at least 40% at 20 µM;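 further: plate controls were DMSO wells for no effect and DEVD-CHO caspase inhibitor wells for full effect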
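Assay system: Apoptosome proteins | Medium: pH 7.5 Hepes buffer with CHAPS, BSA, DTT | Also added: Cytochrome c and DEVD-Rh110 substrate | Times: 30 min plus 50 min, RT | Detection: Rhodamine 110 fluorescence at Ex 480/Em 540 nm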
* = called active by the depositor; nt = not tested or not shown. Most compounds without a hit are left out; they make up all but 2.6% or so of the library.

SMILES | TDP2 inh | PAD4 FP inh | GSTO1 counter | PRMT1 FP inh | Apaf-1 inh
CCN(CC)CCn1c(SCC(=O)NCCC2=CCCCC2)nc2c(sc3ccccc32)c1=O | 5.0 | 4.4 | -8.0 | 21.7* | 4.5
CC(=O)[C@@H]1[C@@H]2C(=O)N(Cc3ccccc3)C(=O)[C@@H]2C2c3ccccc3C=CN21 (stereo partly specified) | 10.3 | -11.7 | 29.5 | 11.3 | 67.4*
COc1ccc([N+](=O)[O-])cc1N(CC(O)CN1CCCC1)S(=O)(=O)c1ccc(C)cc1 (stereo unspecified) | 9.7 | -4.7 | -9.0 | -0.2 | 21.6
O=[N+]([O-])c1cccc(C(=Nc2ccccc2)NO)c1 | -3.4 | -2.3 | -1.5 | 2.2 | 3.5
CCN(CC)CCN(Cc1cc2cc(C)cc(C)c2[nH]c1=O)C(=S)NCc1ccco1 | -10.0 | -3.8 | 0.1 | -3.9 | 14.8
CCOC(=O)c1c(-c2ccc(C)o2)csc1NC(=O)CN(C)CC(=O)Nc1ccc(C)cc1 | 6.2 | 0.7 | 7.8 | 21.7* | 31.9
Cc1cc(C)c(NC(=O)C2C(=O)Nc3ccccc3C(=O)N2C(C)(C)C)c(C)c1 (stereo unspecified) | 7.7 | nt | nt | -0.3 | nt
Nc1ccc2cc3ccc(N)cc3nc2c1 | 16.3 | nt | nt | 148.3* | nt
CCOC(=O)C1CCN(S(=O)(=O)c2ccc3c(c2)CC(=O)N3C)CC1 | 25.0* | 3.9 | 27.5 | 0.6 | 10.6
O=[N+]([O-])c1ccccc1/C=N/OCc1ccccc1 | 6.0 | -0.3 | 6.3 | -1.0 | 11.7
COc1ccc(S(=O)(=O)Nc2cccc3c2O[C@H](CN(C)Cc2ccccc2)[C@@H](C)CN([C@H](C)CO)C3=O)cc1 | -4.7 | 0.0 | nt | -0.4 | 53.0*
COc1ccc(CCNC(=O)c2cc([C@@H](NC(=O)OC(C)(C)C)C(C)C)sc2N)cc1OC | -2.2 | nt | nt | -0.5 | nt
N#Cc1c(NC(=O)c2ccco2)sc2c1CCC2 | 17.4 | -0.7 | 36.3* | 9.3 | -14.2
CCCCCc1cc(=O)oc2c(C(CCN3CCN(c4ccccc4)CC3)c3ccc4c(c3)OCO4)c(OC)cc(OC)c12 (stereo unspecified) | 4.8 | 3.0 | 2.5 | 2.7 | 25.2
C#CCNC(=O)C[C@@H]1C(=O)N(CCc2ccc(Cl)cc2)/C2=C/CCCCC[C@@]21C(=O)OCC | -2.7 | nt | nt | -1.2 | nt
COC(=O)[C@@]12CCCCC=C1N(CCc1ccc(Cl)cc1)C(=O)[C@H]2CC(=O)NCCC(C)C | 2.2 | nt | nt | 3.2 | nt
COC(=O)C1=C(C)N(Cc2ccccc2C(F)(F)F)C(=NCc2ccc(C(F)(F)F)cc2)NC1c1ccc(Cl)cc1 (stereo unspecified) | -1.8 | nt | nt | 4.1 | nt
Cc1ccc[n+](C2C(c3ccc([N+](=O)[O-])cc3)C(C#N)=C([S-])NC2(O)C2CC2)c1 (stereo unspecified) | -2.2 | 3.1 | 3.5 | 23.4* | 18.1
CCN(CC)CCn1c2c(c(SCC(=O)Nc3cc(OC)cc(OC)c3)nc1=O)CCC2 | 7.3 | 5.4 | -17.5 | 0.4 | 2.5
COC(=O)c1cnn(-c2ccc(F)cc2F)c1/C=N/NC(=S)Nc1ccccc1 | -0.6 | nt | nt | 5.9 | nt
O=C1C=C(Nc2ccc(O)cc2)C(=O)c2ccccc21 | 5.7 | -14.5 | 38.5* | 1.3 | 15.1
COc1ccc(CN2C(=O)C(CC(=O)NC3CC3)CC(C(=O)N(C)C)=C2C)cc1 (stereo unspecified) | 8.5 | nt | nt | 0.2 | nt
COc1ccc(N2C(=O)[C@@H]3[C@H](C2=O)[C@H]2c4ccccc4C=CN2[C@@H]3C(=O)Nc2ccccc2)cc1 | 10.1 | -2.8 | 22.4 | -0.5 | 67.1*
CC(C)(C)c1ccc(COn2c(=O)c(-c3ccco3)[n+]([O-])c3ccccc32)cc1 | -0.8 | -3.1 | 42.9* | 1.2 | 15.8
Cc1cc(C)nc(SCc2nnc(SCC(=O)Nc3nc(-c4ccccc4)cs3)n2C)n1 | 7.9 | 2.1 | 18.7 | 0.8 | 19.5
SMILES | TDP2 inh | PAD4 FP inh | GSTO1 counter | PRMT1 FP inh | Apaf-1 inh
NS(=O)(=O)c1ccc(NC(=S)NC2CCCCCC2)cc1 | 2.3 | -3.3 | -4.1 | 24.5* | 10.8
CSc1nnc(-c2ccco2)c(-c2ccco2)n1 | 22.6 | -2.2 | 36.2* | 59.3* | 20.1
CC1(c2cccc3ccccc23)OC(=O)c2ccccc21 (stereo unspecified) | 3.4 | nt | nt | 2.4 | nt
COc1ccc(OC)c(S(=O)(=O)N(CC(=O)NC2CCC(C)CC2)c2cc(C)cc(C)c2)c1 (stereo unspecified) | 4.1 | nt | nt | 1.0 | nt
O=C1C=C(c2ccccc2)C(c2ccccc2)C1O (stereo unspecified) | -11.6 | nt | nt | -2.9 | nt
COc1ccc(OC)c(NC(=O)c2cc(S(=O)(=O)NCc3ccco3)ccc2F)c1 | -7.6 | -0.8 | 35.6* | 2.2 | -7.7
Cc1ccc(OC(=O)c2sc(Cl)nc2C)cc1C | -5.8 | 3.6 | 35.5* | -0.7 | 1.1
Cc1cccc(-n2nc3c(c2NC(=O)c2ccco2)CS(=O)C3)c1C (stereo unspecified) | 15.6 | -4.2 | 3.2 | 4.0 | 5.3
COc1ccc(-c2c(Cc3ccccc3)nc(NC(=O)c3ccccc3)n2Cc2ccccc2)cc1 | 2.3 | nt | nt | -7.5 | nt
COc1ccc(N=C(NN)c2ccc3ccccc3n2)cc1 | -7.8 | -5.5 | 2.8 | 26.7* | 16.3
NC(=O)c1ccc(NC(=O)COC(=O)CCC2CCCCC2)cc1 | -10.4 | -4.7 | nt | -1.5 | 5.5
COC(=O)[C@]1(CNS(=O)(=O)c2ccc(F)cc2)CC(=O)N(C)[C@@H]1c1ccccc1 | -0.9 | nt | nt | 1.5 | nt
CCC/C(=C1/c2ccccc2C(=O)N1c1ccccc1)c1ccc(C=O)o1 | 1.0 | nt | nt | -1.3 | nt
COC(=O)C(C(=O)OC)C1OC23CN(S(=O)(=O)c4ccc(C)cc4)C=CC2(C)C3c2ccccc21 (stereo unspecified) | 0.7 | nt | nt | 1.1 | nt
O=C(CNCc1ccccc1[N+](=O)[O-])N1CCC2(CC1)OCCO2 | 5.7 | nt | nt | 2.9 | nt
Cc1csc(N/N=C/c2ccc(O)c([N+](=O)[O-])c2)n1 | 9.4 | 5.1 | 84.3* | 47.8* | 10.3
O=C(CN1C(=O)NC2(CCOc3ccccc32)C1=O)Nc1cccc(Cl)c1 (stereo unspecified) | 0.7 | -4.7 | 0.3 | -2.2 | -1.3
COC(=O)[C@H]1C[C@]2(C(C=C(C)C)S(=O)(=O)c3ccccc3)c3ccccc3N[C@H]2N1 (stereo partly specified) | 0.4 | nt | nt | 1.8 | nt
CC(C)=CCC/C(C)=C/CNC(=O)C[C@H]1C[C@H](C(=O)N2CCCCC2)[C@@]2(C)c3[nH]c4cc(-c5ccco5)ccc4c3CCN2C1=O | 0.6 | 2.1 | nt | 23.8* | 31.5
CC(C)c1ccc(N2C(=O)CC(Sc3nc4ccccc4o3)C2=O)cc1 (stereo unspecified) | -7.3 | -4.4 | -1.5 | 22.8* | 21.4
O=c1c2c3nc4ccccc4nc3n(Cc3ccccc3)c2ncn1Cc1ccco1 | -13.3 | nt | nt | 38.0* | nt
O=C(CCO)c1ccc(O)cc1 | 2.4 | 9.5 | 36.6* | 6.7 | -22.5
COc1ccc(OC)c2[nH]c(=O)c(CCNC(=O)C(C)C)cc12 | -11.0 | 0.3 | 3.2 | -2.7 | -2.7
CC(C)C1=CC(=Nc2ccc(S(N)(=O)=O)cc2)C=C(C(C)C)C1=O | -17.8 | nt | nt | 7.6 | 8.2
Cc1ccccc1OCC(=O)NCC(=O)OCC(=O)c1ccc([N+](=O)[O-])cc1 | -1.1 | 1.3 | 16.1 | 24.1* | 9.2
Cc1ccc(NC(=O)CSc2ccccc2)cc1S(=O)(=O)N1CCCCC1 | -17.1 | -2.1 | nt | -6.2 | 9.4
Cc1ccc(S(=O)(=O)NCc2ccccc2)cc1C(=O)N1CCCCC1 | -0.9 | 0.6 | 7.0 | 0.5 | 8.7
O=C(Cn1nc(-c2ccccc2Cl)ccc1=O)Nc1ccccc1-c1ccccc1 | -21.6 | -1.2 | 8.1 | -0.7 | 55.8*
